Tested on: DU-145
Assay: Growth inhibition of human DU145 cells administered after 3 days
Type: functional, cell-based
Settings: DU-145, 72 h
In short: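 DU145 in RPMI 1640 with 10% FCS; 1 × 10⁵ cells per well in 24-well plates, compound added 4 h after seeding. After 3 days the adherent sheet was washed twice with PBS and harvested in 0.14 M NaOH, and protein content measured. IC50 is the mean of three experiments.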

SMILES: CCCN(CCC)C(C)(C)C#CC(=O)SC
- IC50: 12.6 µM

SMILES: CSC(=O)C#CC(C)(C)N(C)c1ccccc1
- IC50: 12.5 µM

SMILES: CSC(=O)C#CC(C)(C)N1CCc2ccccc21
- IC50: 7 µM

SMILES: CSC(=O)C#CC(C)(C)N(Cc1ccccc1)Cc1ccccc1
- IC50: 7 µM

Reference: ChEMBL document CHEMBL1156669, “Aldehyde dehydrogenase inhibitors: alpha,beta-acetylenic N-substituted aminothiolesters are reversible growth inhibitors of normal epithelial but irreversible apoptogens for cancer epithelial cells from human prostate in culture” (Eur J Med Chem, 2008)
